Source: PubChem BioAssay
CXCR6 inh: CXCR6 (human) receptor inhibition; O00574; CHO-K1 PathHunter CXCR6 beta-arrestin, luminescence; inhibition, % at 20 µM; 360,000 tested, 0.36% active; in the data active = inhibition above about 34%, passing the limit was not always enough;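 also: antagonist mode with CXCL16 agonist at 10 nM final; 0% = 10 nM CXCL16 with DMSO and 100% = unstimulated wells without agonist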
Target sequence (O00574 whole entry, looked up): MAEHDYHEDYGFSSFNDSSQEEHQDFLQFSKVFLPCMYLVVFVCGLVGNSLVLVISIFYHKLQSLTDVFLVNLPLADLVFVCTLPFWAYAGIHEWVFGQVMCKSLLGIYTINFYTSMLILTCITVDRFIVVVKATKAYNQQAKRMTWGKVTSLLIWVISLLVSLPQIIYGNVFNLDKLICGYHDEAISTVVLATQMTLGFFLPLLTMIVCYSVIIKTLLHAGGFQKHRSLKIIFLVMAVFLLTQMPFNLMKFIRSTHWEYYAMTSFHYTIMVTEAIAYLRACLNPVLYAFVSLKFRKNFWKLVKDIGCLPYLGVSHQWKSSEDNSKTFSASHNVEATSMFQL
APJ agonist: APJ receptor agonism. 330,000 tested, 0.11% active. P35414. activation, % at 20 µM. CHO-K1 APJ PathHunter beta-arrestin, luminescence; 0% DMSO wells, 100% apelin. AID 2520;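 active = activation more than six SD over the plate average, tested at 20 µM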;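 also: 0% = DMSO alone and 100% = apelin-13 at 10 nM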
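system = engineered CHO-K1 APJ arrestin reporter cells | input = 1000 cells per well | timing = overnight seeding, 90 min compound at 25 °C, 1 h detection | measured by = enzyme-fragment complementation luminescence | read-out = beta-arrestin recruitment to APJ as agonist activity, luminescent signal | control set = negative DMSO alone, positive Apelin-13 at 10 nM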
EBI2 block: EBI2 (human) antagonism. EBI2 beta-arrestin recruitment, luminescence, 7a,25-OHC stimulated. P32249. inhibition, % at 5 µM. 360,000 tested, 0.81% active; in the data active = inhibition above about 38%;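 also: enzyme fragment complementation signal reports receptor beta-arrestin coupling in cells; 0% = agonist plus DMSO wells and 100% = wells without agonist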
CCR6 antagonist: blocks CCL20-driven beta-arrestin recruitment at human CCR6; 340,000 tested, 0.49% active; P51684; AID 493098; CHO-K1 CCR6 PathHunter beta-arrestin, luminescence, CCL20-stimulated; inhibition, % at 20 µM;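 active = compounds whose inhibition of the agonist-driven luminescence signal at 20 µM reaches about 50%, limit read from the data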;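 also: cells stimulated with CCL20 at 14 nM final; plate controls were DMSO with CCL20 for no effect and DMSO without agonist for full effect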
HTR2A ag: activates the mouse 5-HT2A serotonin receptor; P35363; activation, % at 7.6 µM; 360,000 tested, 0.66% active; AID 624169; CHO-K1 mHTR2A beta-arrestin complementation, luminescence; percent of 30 µM serotonin response;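 active = activation above a run cutoff, the mean activation of all tested compounds plus 3 SD, cut at about 14% in these data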;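 also: 0% = plate median of compound wells and 100% = 30 µM serotonin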
APJ antag: antagonists of human APJ apelin receptor; AID 2521; 330,000 tested, 0.32% active; CHO-K1 APJ beta-arrestin complementation, luminescence; inhibition, % at 20 µM;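 active = inhibition above about 40% at 20 µM, limit read from the data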;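 also: cells challenged with 10 nM apelin-13 agonist together with compound; plate controls were apelin-13 plus DMSO wells for no effect and DMSO wells lacking apelin-13 for full effect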
MOR ag counter: activates human mu opioid receptor in HTR2A counterscreen; activation, % at 9.3 µM; U2OS OPRM1 beta-arrestin PathHunter, luminescence; DMSO 0%, DAMGO 9.3 µM 100%; AID 624380; 2,300 tested, 5.3% active; shares compounds with HTR2A ag;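 active = mean activation above the mean of DMSO-only wells plus 3 SD, cut at about 0.5% in these data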
HTR2A ag conf: confirmation of mouse HTR2A serotonin receptor agonists; 2,300 tested, 19% active; activation, % at 7.6 µM; CHO-K1 PathHunter beta-arrestin recruitment, luminescence; DMSO 0%, 30 µM serotonin 100%; shares compounds with HTR2A ag;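 active = mean activation across triplicates above the hit threshold derived in the original primary screen, cut at about 15% in these data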
Numbers without * were called inactive; . = no result given. Rows were chosen to be rich in hits. Some 2.1% of all compounds tested hit in one or more screens of this group.

SMILES	CXCR6 inh	APJ agonist	EBI2 block	CCR6 antagonist	HTR2A ag	APJ antag	MOR ag counter	HTR2A ag conf
O=C(NCC1OCCc2ccccc21)c1ccc(NC(=O)c2ccc(Cl)cc2Cl)cc1 (stereo unspecified)	-6	2	8	3	16*	10	0.8*	11
Cc1nc2ccc(S(=O)(=O)CCC(=O)NCc3ccc(Cl)cc3)cc2s1	4	.	13	.	21*	.	0	-1
c1csc(-c2nnc3ccccn23)c1	-12	-3	-1	-9	3	-4	.	.
O=C(Cn1cc(C(F)(F)F)ccc1=O)Nc1ccc2c(c1)OCO2	4	.	-5	.	17*	.	-1	-3
CCN(CC)S(=O)(=O)c1ccc(NC(=O)COC(=O)c2cnc(C)cn2)cc1	5	-3	-17	10	-1	7	.	.
CC(C)Cn1c(=O)c2ccccc2n2c(CCC(=O)NC3CCN(Cc4ccccc4)CC3)nnc12	2	2	-3	17	19*	12	-1	6
COc1ccc(Br)c(C(=O)N2CCCC2(C)C(=O)NCC(C)C)c1 (stereo unspecified)	2	.	8	.	0	.	.	.
COc1ccc2sc(-c3ccccc3OC)c(-c3ccc(SC)cc3)c2c1	8	.	16	.	2	.	.	.
O=C(/C=C/c1ccccc1[N+](=O)[O-])N1CCN(c2ccccc2F)CC1	-3	-5	-4	-4	-8	-20	.	.
Cc1ccc(C2=NNC(C(O)C(O)C(O)CO)S2)cc1 (stereo unspecified)	7	-5	0	-15	3	1	.	.
CCCCn1c(N)c(N(CCC(C)C)C(=O)c2ccc([N+](=O)[O-])s2)c(=O)[nH]c1=O	-18	8	-2	7	19*	-77	0	-4
COc1ccc(N(C(=O)CNC(=O)c2ccco2)C(C(=O)NCC2CCCO2)c2ccccc2)c(OC)c1 (stereo unspecified)	2	-3	-4	0	-2	-1	.	.
COc1cc(/C=C2/CCCC(C(=O)C(F)(F)F)=C2O)ccc1O	5	-2	-5	22	-2	5	.	.
CCCC[C@@H]1CNC(=S)N1CCc1cccc(F)c1	-8	3	-4	15	15*	4	0	-3
O=C(CCC(=O)OCC(=O)c1ccc([N+](=O)[O-])cc1)Nc1ccccc1Cl	-7	7	-14	-6	3	-58	.	.
O=C1N(CN2CCN(c3cccc(Cl)c3)CC2)c2ccccc2C12OCCCO2	-11	-4	3	12	18*	14	-1	8
CCOC(=O)c1c(N)sc2c1CCC1C(=O)N(C3CCCCC3)C(=O)C21 (stereo unspecified)	8	-3	5	13	0	-8	.	.
O=C(NCC(c1ccco1)N1CCN(c2ccccc2F)CC1)c1ccco1 (stereo unspecified)	3	4	2	8	15*	25	-1	36*
COc1ccc2nc(NC(=O)c3ccc4ncsc4c3)sc2c1	-4	3	1	6	8	-102	.	.
COc1ccc(Cc2nnc(SCC(=O)NCc3ccco3)o2)cc1	-32	1	-10	-14	2	1	.	.
Cc1ccccc1Nc1nc(CSc2nnc(-c3ccoc3C)n2C)cs1	-4	-3	4	16	-5	7	.	.
Cc1c(CC(=O)O)c(=O)oc2cc3c(cc12)CCC(C)(C)O3	6	-1	-2	2	10	11	.	.
CCN(CC)C(=O)c1c(-c2ccccc2)oc2ccc(OC)cc12	3	-2	-3	-10	15*	10	0	-4
CC(=O)Nc1ncc(Sc2ccc([N+](=O)[O-])cc2)s1	-8	.	4	7	20*	.	0	-4
C=CCNC(=O)c1cc(C(=O)C(C)c2ncc(C(F)(F)F)cc2Cl)c[nH]1 (stereo unspecified)	-4	1	-9	-12	-1	10	.	.
Cc1cc(C)c(C)c(S(=O)(=O)N2CCC(C(=O)NCc3ccco3)CC2)c1C	-1	-4	-8	2	7	22	.	.
